Experiment [1] concerns KU812 cell line. Description: Antiproliferative activity against human KU812 cells at 10 uM after 24 hrs by MTT assay. The class given is functional, cell-based. In outline: (§1)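 Screen at a single 10 μM, DMSO as vehicle control, growth followed at 24, 48 and 72 h. Readouts: MTT (0.2×10^5 cells/well in X-Vivo, 4 h MTT, SDS/HCl lysis, OD 570 nm) and trypan blue exclusion counts of living cells. n = 3 in triplicates, mean ± SEM.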
(In general: Tetrazolium dyes change colour on reduction, which living cells bring about.)

Experiment [2] concerns K562. Description: Antiproliferative activity against human K562 cells at 10 uM after 24 hrs by MTT assay. It is filed as functional, cell-based. The method in brief:
as §1

Experiment [3] concerns KU812 cell line. As to the kind of experiment: Antiproliferative activity against human KU812 cells at 10 uM after 24 hrs by trypan blue assay. The class given is functional, cell-based. In outline:
as §1

The subject of experiment [4] is K562. As to the kind of experiment: Antiproliferative activity against human K562 cells at 10 uM after 24 hrs by trypan blue assay. The class given is functional, cell-based. The method in brief:
as §1

The test system of experiment [5] is K562. Description: Antiproliferative activity against human K562 cells after 48 hrs by MTT assay. It is filed as functional, cell-based. The following applies: K562, 48 h. The method in brief:
(§2)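 K562 or KU812 cells (RPMI/10% FBS, 37 °C, 5% CO2) exposed to 100 nM–50 μM for 48 h. 0.2×10^5 cells per well in phenol-red-free X-Vivo, MTT 4 h, lysis overnight in 10% SDS/0.003% HCl, absorbance at 570 nm. EC50 fitted; n = 3 in triplicates, mean ± SEM.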

Experiment [6] relates to KU812 cell line. Description: Antiproliferative activity against human KU812 cells after 48 hrs by MTT assay. It is filed as functional, cell-based. Conditions: KU812, 48 h. The method in brief: as §2
For experiment [7], the system named is K562. Description: Antiproliferative activity against human K562 cells at 10 uM after 48 hrs by MTT assay. It is filed as functional, cell-based. The method in brief: as §1
The subject of experiment [8] is KU812 cell line. As to the kind of experiment: Antiproliferative activity against human KU812 cells at 10 uM after 48 hrs by MTT assay. The class given is functional, cell-based. In outline:
as §1

Experiment [9] deals with K562. As to the kind of experiment: Antiproliferative activity against human K562 cells at 10 uM after 48 hrs by trypan blue assay. The class given is functional, cell-based. The method in brief: as §1
The subject of experiment [10] is KU812 cell line. As to the kind of experiment: Antiproliferative activity against human KU812 cells at 10 uM after 48 hrs by trypan blue assay. The class given is functional, cell-based. In outline:
as §1

The test system of experiment [11] is KU812 cell line. Description: Antiproliferative activity against human KU812 cells at 10 uM after 72 hrs by trypan blue assay. The class given is functional, cell-based. In outline:
as §1

For experiment [12], the system named is KU812 cell line. As to the kind of experiment: Induction of apoptosis in human KU812 cells at 10 uM after 48 hrs by FITC-Annexin V and 7-amino-actinomycin D staining-based flow cytometry method. It is filed as functional, cell-based. In outline:
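After 48 h culture with 10 μM or DMSO, 10^6 cells stained with FITC-Annexin V and 7-AAD for 15 min at 4 °C. Percentage of apoptotic cells measured by flow cytometry; n = 3 in triplicates, mean ± SEM.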
For orientation: In flow cytometry, cells or beads pass a laser one at a time.

Experiment [13] relates to K562. Description: Antiproliferative activity against human K562 cells at 10 uM after 72 hrs by MTT assay. The class given is functional, cell-based. The method in brief: as §1
The subject of experiment [14] is KU812 cell line. Description: Antiproliferative activity against human KU812 cells at 10 uM up to 72 hrs by MTT assay. The class given is functional, cell-based. In outline:
as §1

For experiment [15], the system named is K562. As to the kind of experiment: Antiproliferative activity against human K562 cells at 10 uM after 72 hrs by trypan blue assay. The class given is functional, cell-based. The method in brief: as §1
Experiment [16] addresses T1, Signal transducer and activator of transcription 5A (Homo sapiens) (UniProt P42229).
T1 sequence (whole entry): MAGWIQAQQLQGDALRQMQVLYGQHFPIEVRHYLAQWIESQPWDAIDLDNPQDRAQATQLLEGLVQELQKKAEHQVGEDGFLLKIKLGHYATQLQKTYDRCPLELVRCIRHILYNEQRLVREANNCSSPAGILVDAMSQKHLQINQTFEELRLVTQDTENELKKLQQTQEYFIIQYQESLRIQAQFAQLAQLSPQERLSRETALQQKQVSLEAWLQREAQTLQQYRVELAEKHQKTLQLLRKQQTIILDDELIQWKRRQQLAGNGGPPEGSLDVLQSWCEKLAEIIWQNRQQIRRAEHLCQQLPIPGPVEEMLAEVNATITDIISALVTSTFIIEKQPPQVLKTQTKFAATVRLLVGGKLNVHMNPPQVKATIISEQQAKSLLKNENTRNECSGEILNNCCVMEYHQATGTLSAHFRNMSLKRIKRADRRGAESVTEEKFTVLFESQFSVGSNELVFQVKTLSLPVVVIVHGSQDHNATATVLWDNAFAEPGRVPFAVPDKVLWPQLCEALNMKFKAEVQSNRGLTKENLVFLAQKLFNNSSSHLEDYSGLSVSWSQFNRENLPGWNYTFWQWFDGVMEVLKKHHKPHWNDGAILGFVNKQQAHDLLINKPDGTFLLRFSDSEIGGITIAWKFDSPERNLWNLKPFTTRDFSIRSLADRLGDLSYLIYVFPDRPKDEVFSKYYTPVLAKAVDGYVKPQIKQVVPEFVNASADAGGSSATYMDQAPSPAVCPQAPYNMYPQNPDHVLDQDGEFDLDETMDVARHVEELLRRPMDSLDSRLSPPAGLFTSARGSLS
Description: Inhibition of STAT5 phosphorylation in human KU812 cells at 10 uM after 72 hrs by Western blot method. It is filed as cell-based. In outline: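 Western blot of KU812 cells 72 h after exposure to 10 µM. Lysates in 2x Laemmli buffer were run on SDS-PAGE and transferred to nitrocellulose. Blots were probed with P-Y694/699-STAT5 and STAT5 antibodies and detected by ECL.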
(In western blotting, separated proteins are transferred to a membrane and probed.)

Each structure is given as a SMILES string. Activity calls are given as the source filed them. The rule behind the calls is not given here.

As a reminder, the EC50 is the concentration at which the effect is half-maximal.

On to `CC1(C)CCN(CCOc2ccc3[nH]ccc3c2)c2ccccc21`, for which the result in the experiment on KU812 cell line [1], in the experiment with K562 [2], in the experiment with KU812 cell line [3] and in the experiment on K562 [4] was Active. The half-maximal effective concentration (EC50) in the experiment on K562 [5] came out at 78.1 µM; in the experiment on KU812 cell line [6], 14.6 µM.
Regarding `CC1(C)CCN(CCOc2ccc3c(ccn3CC(=O)O)c2)c2ccccc21`, the outcome in the experiment on K562 [7], with KU812 cell line [8], with K562 [9] and with KU812 cell line [10] was inactive.
Take `CC1(C)CCN(CCOc2ccc3[nH]ccc3c2)c2ccc(-c3ccc(Cl)nc3)cc21`: the outcome with KU812 cell line [11] and in the experiment on KU812 cell line [12] was Active. Besides, the EC50 in the experiment with K562 [5] was 13 µM; with KU812 cell line [6] it was 5.41 µM.
In the case of `CC1(C)CCN(CCOc2ccc3[nH]ccc3c2)c2ccc(-c3cccc([N+](=O)[O-])c3)cc21`, the result with K562 [13], in the experiment on KU812 cell line [11], in the experiment with KU812 cell line [14] and with K562 [15] was inactive.
As to `CC1(C)CCN(CCOc2ccc3[nH]ccc3c2)c2ccc(-c3ccncc3)cc21`, the result with KU812 cell line [11], in the experiment with KU812 cell line [12] and in the experiment with K562 [15] was Active. In addition, the 50% effective concentration (EC50) was determined as 22.7 µM in the experiment on K562 [5] and 9.38 µM in the experiment with KU812 cell line [6].
Consider `CC1(C)CCN(CCOc2ccc3[nH]ccc3c2)c2ccc(-c3ccccn3)cc21`, for which the result in the experiment on K562 [13], in the experiment on KU812 cell line [11], in the experiment on KU812 cell line [14] and with K562 [15] was inactive.
As for `CC1(C)CCN(CCOc2ccc3[nH]ccc3c2)c2ccc(C(=O)C3CCCCC3)cc21`, the result in the experiment on K562 [7], with KU812 cell line [1], in the experiment on K562 [9] and in the experiment on KU812 cell line [3] was Active. In addition, the result in the experiment on KU812 cell line [8], in the experiment on K562 [13], in the experiment with KU812 cell line [10] and in the experiment with K562 [15] was inactive.
Turning to `CC1(C)CCN(CCOc2ccc3[nH]ccc3c2)c2ccc(Br)cc21`, the EC50 is 15.6 µM with K562 [5] and 7.59 µM in the experiment with KU812 cell line [6].
Consider `CC1(C)CCN(CCOc2ccc3c(ccn3CC(=O)O)c2)c2ccc(C(=O)C3CCCCC3)cc21`, for which the inhibition entry in [16] is “Active”. Besides, the EC50 in the experiment with KU812 cell line [6] was 197 µM.
Turning to `CCOC(=O)Cn1ccc2cc(OCCN3CCC(C)(C)c4ccccc43)ccc21`, the result with K562 [13], in the experiment on KU812 cell line [11], with KU812 cell line [14] and with K562 [15] was inactive.
For `Cn1ccc2cc(OCCN3CCC(C)(C)c4ccccc43)ccc21`, the outcome in the experiment on K562 [13], with KU812 cell line [11], with KU812 cell line [14] and with K562 [15] was inactive.

The values above are taken from ChEMBL document CHEMBL4011645, “New Inhibitor Targeting Signal Transducer and Activator of Transcription 5 (STAT5) Signaling in Myeloid Leukemias” (J Med Chem, 2017).
